From ChEMBL document CHEMBL3632517, “Chemical conjugation of 2-hexadecynoic acid to C5-curcumin enhances its antibacterial activity against multi-drug resistant bacteria” (Bioorg Med Chem Lett, 2015)
Values after ≈ are worked out from the molar mass of the structure shown. Active and inactive are the calls of the source. The rule behind the calls is not given here.

Key:
Staphylococcus aureus [1] = assay: Antibacterial activity against methicillin-resistant Staphylococcus aureus CIMRSA6 after 18 to 24 hrs by spectrophotometric analysis; format: functional, organism-based
Staphylococcus aureus [2] = assay: Antibacterial activity against methicillin-resistant Staphylococcus aureus CIMRSA7 after 18 to 24 hrs by spectrophotometric analysis; format: functional, organism-based
Staphylococcus aureus [3] = assay: Antibacterial activity against methicillin-resistant Staphylococcus aureus CIMRSA3 after 18 to 24 hrs by spectrophotometric analysis; format: functional, organism-based
Staphylococcus aureus [4] = assay: Antibacterial activity against methicillin-resistant Staphylococcus aureus CIMRSA1 after 18 to 24 hrs by spectrophotometric analysis; format: functional, organism-based
Staphylococcus aureus [5] = assay: Antibacterial activity against methicillin-resistant Staphylococcus aureus CIMRSA4 after 18 to 24 hrs by spectrophotometric analysis; format: functional, organism-based
Escherichia coli = assay: Antibacterial activity against Escherichia coli ATCC 25922 after 18 to 24 hrs by spectrophotometric analysis; format: functional, organism-based
Staphylococcus aureus [6] = assay: Antibacterial activity against methicillin-resistant Staphylococcus aureus CIMRSA5 after 18 to 24 hrs by spectrophotometric analysis; format: functional, organism-based
Staphylococcus aureus [7] = assay: Antibacterial activity against methicillin-resistant Staphylococcus aureus ATCC 43300 after 18 to 24 hrs by spectrophotometric analysis; format: functional, organism-based
Staphylococcus aureus [8] = assay: Antibacterial activity against methicillin-resistant Staphylococcus aureus CIMRSA2 after 18 to 24 hrs by spectrophotometric analysis; format: functional, organism-based
[9] = Therapeutic index, ratio of IC50 for human PBMC to IC50 for methicillin-resistant Staphylococcus aureus CIMRSA5; conditions: read-out: Ratio IC50
Procedure, shortened: (§1)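 Therapeutic index is PBMC cytotoxicity IC50 divided by the antibacterial IC50 against each MRSA strain. PBMCs came from healthy volunteers, and their viability was read by CTG luminescent cell viability assay. Experiments were run in triplicate (N = 3).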

[10] = Therapeutic index, ratio of IC50 for human PBMC to IC50 for methicillin-resistant Staphylococcus aureus CIMRSA3; conditions: read-out: Ratio IC50; procedure, shortened: as §1
[11] = target: DNA gyrase (Staphylococcus aureus) (UniProt P0A0K8+P20831); assay: (§2) Inhibition of supercoiling activity of Staphylococcus aureus DNA gyrase using relaxed pHOT1 plasmid DNA after 60 mins using ethidium bromide staining by […]electrophoresis analysis; format: protein-complex assay
PBMC = assay: Cytotoxicity against human PBMC after 3 days by CTG luminescent cell viability assay; format: cell-based; conditions: 72 h
[12] = Therapeutic index, ratio of IC50 for human PBMC to IC50 for methicillin-resistant Staphylococcus aureus CIMRSA6; conditions: read-out: Ratio IC50; procedure, shortened: as §1
Vero = assay: Cytotoxicity against African green monkey Vero cells after 3 days by CTG luminescent cell viability assay; format: cell-based; conditions: Chlorocebus sabaeus, 72 h
[13] = Therapeutic index, ratio of IC50 for human PBMC to IC50 for methicillin-resistant Staphylococcus aureus CIMRSA4; conditions: read-out: Ratio IC50; procedure, shortened: as §1
[14] = Therapeutic index, ratio of IC50 for human PBMC to IC50 for methicillin-resistant Staphylococcus aureus CIMRSA7; conditions: read-out: Ratio IC50; procedure, shortened: as §1
[15] = Therapeutic index, ratio of IC50 for human PBMC to IC50 for methicillin-resistant Staphylococcus aureus CIMRSA1; conditions: read-out: Ratio IC50; procedure, shortened: as §1
[16] = Therapeutic index, ratio of IC50 for human PBMC to IC50 for methicillin-resistant Staphylococcus aureus ATCC 43300; conditions: read-out: Ratio IC50; procedure, shortened: as §1
[17] = Ratio of IC50 for human PBMC to IC50 for African green monkey Vero cells; format: cell-based; conditions: human PBMC versus Vero cells, read-out: Ratio IC50
[18] = Therapeutic index, ratio of IC50 for human PBMC to IC50 for methicillin-resistant Staphylococcus aureus CIMRSA2; conditions: read-out: Ratio IC50; procedure, shortened: as §1
DNA gyrase = DNA gyrase (Staphylococcus aureus, UniProt P0A0K8+P20831); assay: as §2; format: protein-complex assay
Sequence of DNA gyrase (P0A0K8 whole entry): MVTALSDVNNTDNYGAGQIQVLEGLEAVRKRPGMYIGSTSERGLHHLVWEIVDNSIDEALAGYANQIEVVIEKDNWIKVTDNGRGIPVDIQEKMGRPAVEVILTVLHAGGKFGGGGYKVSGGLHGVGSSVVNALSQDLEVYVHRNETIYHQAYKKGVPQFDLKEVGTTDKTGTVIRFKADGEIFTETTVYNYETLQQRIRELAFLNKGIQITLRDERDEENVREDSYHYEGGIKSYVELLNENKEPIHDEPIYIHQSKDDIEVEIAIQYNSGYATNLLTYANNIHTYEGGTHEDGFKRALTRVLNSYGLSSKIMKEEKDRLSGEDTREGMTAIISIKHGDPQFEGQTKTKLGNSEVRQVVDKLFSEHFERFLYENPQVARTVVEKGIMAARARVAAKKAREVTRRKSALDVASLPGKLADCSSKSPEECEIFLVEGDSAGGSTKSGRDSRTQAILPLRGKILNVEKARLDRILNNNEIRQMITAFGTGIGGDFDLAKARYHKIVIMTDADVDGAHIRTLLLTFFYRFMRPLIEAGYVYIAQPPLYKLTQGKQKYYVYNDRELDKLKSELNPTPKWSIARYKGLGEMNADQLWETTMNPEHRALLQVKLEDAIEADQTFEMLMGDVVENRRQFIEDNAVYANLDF
Sequence of DNA gyrase (P20831 whole entry): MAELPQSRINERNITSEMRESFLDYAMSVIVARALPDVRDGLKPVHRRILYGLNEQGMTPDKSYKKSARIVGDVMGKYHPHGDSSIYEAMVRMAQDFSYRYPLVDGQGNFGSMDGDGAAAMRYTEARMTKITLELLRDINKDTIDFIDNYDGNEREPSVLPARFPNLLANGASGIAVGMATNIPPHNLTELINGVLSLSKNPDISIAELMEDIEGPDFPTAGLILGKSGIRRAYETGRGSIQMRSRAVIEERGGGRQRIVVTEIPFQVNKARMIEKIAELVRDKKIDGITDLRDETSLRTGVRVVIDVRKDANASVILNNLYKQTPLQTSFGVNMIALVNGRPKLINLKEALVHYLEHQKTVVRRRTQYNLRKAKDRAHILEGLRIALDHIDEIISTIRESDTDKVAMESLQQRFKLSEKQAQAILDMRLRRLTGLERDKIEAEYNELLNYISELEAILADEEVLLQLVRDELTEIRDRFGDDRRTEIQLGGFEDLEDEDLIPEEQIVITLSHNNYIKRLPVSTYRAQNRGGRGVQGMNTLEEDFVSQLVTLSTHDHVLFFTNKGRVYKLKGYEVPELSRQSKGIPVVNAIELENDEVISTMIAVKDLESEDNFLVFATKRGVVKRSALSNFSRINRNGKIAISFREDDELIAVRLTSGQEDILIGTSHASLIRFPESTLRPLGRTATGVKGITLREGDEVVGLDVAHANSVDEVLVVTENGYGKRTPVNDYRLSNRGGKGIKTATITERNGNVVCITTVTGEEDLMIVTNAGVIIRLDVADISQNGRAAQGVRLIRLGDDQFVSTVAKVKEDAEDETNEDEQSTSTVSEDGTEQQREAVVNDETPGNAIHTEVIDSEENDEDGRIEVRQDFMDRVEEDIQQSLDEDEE

Sequence of DNA gyrase (Staphylococcus aureus) (P0A0K8 2-644 limits assumed): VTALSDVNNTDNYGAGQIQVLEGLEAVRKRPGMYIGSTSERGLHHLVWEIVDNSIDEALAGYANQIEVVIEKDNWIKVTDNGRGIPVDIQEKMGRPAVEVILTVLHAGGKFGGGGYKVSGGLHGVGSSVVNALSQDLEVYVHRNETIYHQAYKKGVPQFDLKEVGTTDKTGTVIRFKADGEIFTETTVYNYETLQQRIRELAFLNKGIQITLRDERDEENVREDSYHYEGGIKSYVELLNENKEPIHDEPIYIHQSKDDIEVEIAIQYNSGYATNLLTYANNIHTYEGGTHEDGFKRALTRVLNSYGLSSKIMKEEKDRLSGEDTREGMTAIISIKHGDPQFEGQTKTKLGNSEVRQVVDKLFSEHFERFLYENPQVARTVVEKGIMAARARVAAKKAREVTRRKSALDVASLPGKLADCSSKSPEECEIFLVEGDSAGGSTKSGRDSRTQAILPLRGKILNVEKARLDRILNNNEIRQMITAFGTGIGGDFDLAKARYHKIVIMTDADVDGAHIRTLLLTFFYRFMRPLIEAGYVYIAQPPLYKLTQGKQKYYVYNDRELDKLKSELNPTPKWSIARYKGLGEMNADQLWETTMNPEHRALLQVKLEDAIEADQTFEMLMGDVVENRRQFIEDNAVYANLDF
Sequence of DNA gyrase (Staphylococcus aureus) (P20831 whole entry partner): as the sequence (P20831 whole entry) above

Row | Structure (SMILES) | IC50 (Staphylococcus aureus [1]) | IC50 (Staphylococcus aureus [2]) | MIC (Staphylococcus aureus [2]) | IC50 (Staphylococcus aureus [3]) | MIC (Staphylococcus aureus [3]) | IC50 (Staphylococcus aureus [4]) | MIC (Staphylococcus aureus [4]) | IC50 (Staphylococcus aureus [5]) | MIC (Staphylococcus aureus [5]) | IC50 (Escherichia coli) | IC50 (Staphylococcus aureus [6]) | MIC (Staphylococcus aureus [6]) | IC50 (Staphylococcus aureus [7]) | MIC (Staphylococcus aureus [7]) | IC50 (Staphylococcus aureus [8]) | MIC (Staphylococcus aureus [8]) | selectivity ratio [9] | MIC (Staphylococcus aureus [1]) | selectivity ratio [10] | inhibition [11] | other results
1 | COc1cccc(OC)c1C(=O)N[C@@H]1C(=O)N2[C@@H]1SC(C)(C)[C@@H]2C(=O)O [METHICILLIN] | 1.2 µg/mL (≈ 3.15 µM) | 1.3 µg/mL (≈ 3.42 µM) | 3.9 µg/mL (≈ 10.3 µM) | 2.2 µg/mL (≈ 5.78 µM) | 3.9 µg/mL (≈ 10.3 µM) | 2.2 µg/mL (≈ 5.78 µM) | 7.8 µg/mL (≈ 20.5 µM) | 11.8 µg/mL (≈ 31 µM) | 31.3 µg/mL (≈ 82.3 µM) | > 1000 µg/mL | 1.9 µg/mL (≈ 4.99 µM) | 3.9 µg/mL (≈ 10.3 µM) | 0.98 µg/mL (≈ 2.58 µM) | 1.95 µg/mL (≈ 5.13 µM) | 11.8 µg/mL (≈ 31 µM) | 31.3 µg/mL (≈ 82.3 µM) |  |  |  |  | 
2 | COc1cc(/C=C/C(=O)/C=C/c2ccc(O)c(OC)c2)ccc1O | 195 µg/mL (≈ 597 µM) | 303 µg/mL (≈ 929 µM) | 500 µg/mL (≈ 1530 µM) | 124 µg/mL (≈ 379 µM) | 250 µg/mL (≈ 766 µM) | 141 µg/mL (≈ 432 µM) | 250 µg/mL (≈ 766 µM) | 185 µg/mL (≈ 567 µM) | 500 µg/mL (≈ 1530 µM) | > 1000 µg/mL | 202 µg/mL (≈ 620 µM) | 500 µg/mL (≈ 1530 µM) | 111 µg/mL (≈ 341 µM) | 250 µg/mL (≈ 766 µM) | 133 µg/mL (≈ 409 µM) | 250 µg/mL (≈ 766 µM) | 0.2 | 500 µg/mL (≈ 1530 µM) | 0.4 | inactive | IC50 (PBMC): 46.9 µg/mL (≈ 144 µM); selectivity ratio [12]: 0.2; IC50 (Vero): 5.7 µg/mL (≈ 17.5 µM); selectivity ratio [13]: 0.3; selectivity ratio [14]: 0.2; selectivity ratio [15]: 0.3; selectivity ratio [16]: 0.4; selectivity ratio [17]: 8.2; selectivity ratio [18]: 0.4
3 | CCCCCCCCCCCCCC#CC(=O)Oc1ccc(/C=C/C(=O)/C=C/c2ccc(OC(=O)C#CCCCCCCCCCCCCC)c(OC)c2)cc1OC | 38.9 µg/mL (≈ 48.9 µM) | 34.2 µg/mL (≈ 43 µM) | 62.5 µg/mL (≈ 78.6 µM) | 34.2 µg/mL (≈ 43 µM) | 62.5 µg/mL (≈ 78.6 µM) | 30.3 µg/mL (≈ 38.1 µM) | 62.5 µg/mL (≈ 78.6 µM) | 24.9 µg/mL (≈ 31.3 µM) | 31.3 µg/mL (≈ 39.4 µM) | > 1000 µg/mL | 25.4 µg/mL (≈ 31.9 µM) | 31.3 µg/mL (≈ 39.4 µM) | 39.5 µg/mL (≈ 49.7 µM) | 62.5 µg/mL (≈ 78.6 µM) | 34.9 µg/mL (≈ 43.9 µM) | 62.5 µg/mL (≈ 78.6 µM) | 9.7 | 62.5 µg/mL (≈ 78.6 µM) | 7.2 |  | IC50 (DNA gyrase): 126 µM; IC50 (PBMC): 247 µg/mL (≈ 310 µM); selectivity ratio [12]: 6.3; IC50 (Vero): > 100 µg/mL; selectivity ratio [13]: 9.9; selectivity ratio [14]: 7.2; selectivity ratio [15]: 8.1; selectivity ratio [16]: 6.2; selectivity ratio [18]: 7.1
4 | CCCCCCCCCCCCCCCC(=O)O [PALMITIC ACID] | > 1000 µg/mL | > 1000 µg/mL |  | > 1000 µg/mL |  | > 1000 µg/mL |  | > 1000 µg/mL |  | > 1000 µg/mL | > 1000 µg/mL |  | > 1000 µg/mL |  | > 1000 µg/mL |  |  |  |  |  | 
5 | CCCCCCCCCCCCCCCC(=O)Oc1ccc(/C=C/C(=O)/C=C/c2ccc(OC(=O)CCCCCCCCCCCCCCC)c(OC)c2)cc1OC | > 1000 µg/mL | > 1000 µg/mL |  | > 1000 µg/mL |  | > 1000 µg/mL |  | > 1000 µg/mL |  | > 1000 µg/mL | > 1000 µg/mL |  | > 1000 µg/mL |  | > 1000 µg/mL |  |  |  |  | inactive | 
